Activity calls are given as the source filed them. The rule behind the calls is not given here.
Key:
Plasmodium falciparum [1] = assay: Inhibition of Plasmodium falciparum 20S proteasome beta 2 subunit trypsin-like activity using fluorogenic peptide Ac-WLR-AMC as substrate in presence of PA28alpha at 0.8 uM measured over 5 hrs by fluorescence microplate reader assay
Plasmodium falciparum [2] = assay: Inhibition of Plasmodium falciparum 20S proteasome beta 1 subunit caspase-like activity using fluorogenic peptide Ac-nLPnLD-AMC as substrate in presence of PA28alpha at 0.8 uM measured over 5 hrs by fluorescence microplate reader assay
Plasmodium falciparum [3] = assay: Inhibition of Plasmodium falciparum 20S proteasome beta 5 subunit chymotrypsin-like activity using fluorogenic peptide Ac-WLA-AMC as substrate in presence of PA28alpha at 0.8 uM measured over 5 hrs by fluorescence microplate reader assay
Plasmodium falciparum [4] = assay: Antiplasmodial activity against sorbitol synchronized ring stage bortezomib-resistant Plasmodium falciparum 3D7 clone B1a assessed as reduction in parasitemia incubated for 72 hrs by Syto-61 staining dye based flow cytometry analysis; format: functional; settings: read-out: LD50 (the source's name)
Method in brief: (§1)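 Sorbitol-treated ring-stage parasites in O+ human erythrocytes were incubated with compound for 72 h, and viability was read in the second cycle. Read-out was Syto-61 (2 µM) flow cytometry of parasitemia, normalized to untreated and 2 µM DHA-killed controls. Mean ± SEM of three independent experiments.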

[5] = Inhibition of Plasmodium falciparum 20S proteasome beta 1 subunit caspase-like activity using fluorogenic peptide Ac-nLPnLD-AMC as substrate in presence of PA28alpha incubated for 1 to 2 hrs by fluorescence microplate reader assay
[6] = system: Plasmodium falciparum 3D7; assay: Inhibition of 20S proteasome beta 1 subunit from bortezomib resistant Plasmodium falciparum 3D7 trophozoite infected erythrocytes assessed as inhibition of BMV037 probe labeling at 1 to 10 uM incubated for 1 hr by SDS-PAGE analysis; settings: dose 1-10 µM
[7] = Inhibition of Plasmodium falciparum 20S proteasome beta 2 subunit trypsin-like activity using fluorogenic peptide Ac-WLR-AMC as substrate in presence of PA28alpha incubated for 1 to 2 hrs by fluorescence microplate reader assay
Plasmodium falciparum [8] = assay: Antiplasmodial activity against DHA-resistant and sorbitol synchronized ring stage forms of Plasmodium falciparum Cam3.II^R539T expressing K13 mutant assessed as reduction in parasitemia incubated for 3 hrs by pulse exposure based Syto-61 staining dye based flow cytometry analysis; format: functional; settings: read-out: LD50 (the source's name)
Method in brief: (§2)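 Tightly synchronized early-ring parasites (1-3 h post-invasion) exposed to compound for 3 h, then viability assessed in the next cycle. Cells stained with 2 µM Syto-61 and parasitemia read by flow cytometry, normalized to untreated and kill controls (2 µM DHA, 48-72 h). Mean ± SEM of three independent experiments.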

Plasmodium falciparum [9] = assay: Antiplasmodial activity against DHA-sensitive and sorbitol synchronized ring stage forms of Plasmodium falciparum Cam3.II^rev expressing K13 wild-type genotype assessed as reduction in parasitemia incubated for 3 hrs by pulse exposure based Syto-61 staining dye based flow cytometry analysis; format: functional; settings: read-out: LD50 (the source's name); method in brief: as §2
[10] = Inhibition of Plasmodium falciparum 20S proteasome beta 5 subunit chymotrypsin-like activity using fluorogenic peptide Ac-WLA-AMC as substrate in presence of PA28alpha incubated for 1 to 2 hrs by fluorescence microplate reader assay
[11] = biological target: T1, Proteasome subunit beta type-8 (Homo sapiens) (UniProt P28062); assay: Inhibition of human 20S immunoproteasome beta 5 subunit assessed as inhibition of BMV037 probe labeling at 1 to 10 uM incubated for 1 hr by SDS-PAGE analysis; settings: dose 1-10 µM
T1 sequence (whole entry): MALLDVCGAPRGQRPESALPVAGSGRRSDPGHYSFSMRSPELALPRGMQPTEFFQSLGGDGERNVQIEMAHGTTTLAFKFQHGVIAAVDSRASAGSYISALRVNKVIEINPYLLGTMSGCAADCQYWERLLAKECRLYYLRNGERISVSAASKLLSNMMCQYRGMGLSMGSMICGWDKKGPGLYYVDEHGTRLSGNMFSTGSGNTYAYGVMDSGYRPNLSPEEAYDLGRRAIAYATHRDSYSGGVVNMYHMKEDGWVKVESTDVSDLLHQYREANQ
Method in brief: (§3)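 Purified human immuno-20S (20 nM) was incubated with compound at 37°C for 1 h, then labelled with 10 µM BMV037 at 37°C for 2 h. Samples were run on 4-12% Bis-Tris gel with MES buffer, and active subunits were visualised by Cy5 fluorescence.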

[12] = biological target: T2, Proteasome Macropain subunit MB1 (Homo sapiens) (UniProt P28074); assay: Inhibition of human 20S constitutive proteasome beta 5 subunit assessed as inhibition of BMV037 probe labeling at 1 to 10 uM incubated for 1 hr by SDS-PAGE analysis; settings: dose 1-10 µM
T2 sequence (whole entry): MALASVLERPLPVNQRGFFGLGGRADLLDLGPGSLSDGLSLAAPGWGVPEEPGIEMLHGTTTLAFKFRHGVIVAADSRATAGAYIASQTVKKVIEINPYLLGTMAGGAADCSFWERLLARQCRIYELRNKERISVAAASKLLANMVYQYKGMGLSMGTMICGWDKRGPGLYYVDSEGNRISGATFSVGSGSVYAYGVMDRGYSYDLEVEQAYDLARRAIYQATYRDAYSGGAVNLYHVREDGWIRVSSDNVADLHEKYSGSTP
Method in brief: (§4)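 Purified human constitutive 20S (20 nM) was treated with compound at 37°C for 1 h, then labelled with 10 µM BMV037 at 37°C for 2 h. Samples were run on 10% Bis-Tris gel with MOPS buffer, and active subunits were detected by Cy5 fluorescence scan.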

[13] = system: Plasmodium falciparum 3D7; assay: Inhibition of 20S proteasome beta 5 subunit from bortezomib resistant Plasmodium falciparum 3D7 trophozoite infected erythrocytes assessed as inhibition of BMV037 probe labeling at 1 to 10 uM incubated for 1 hr by SDS-PAGE analysis; settings: dose 1-10 µM
[14] = biological target: T3, Proteasome component C5 (Homo sapiens) (UniProt P20618); assay: Inhibition of human 20S constitutive proteasome beta 1 subunit assessed as inhibition of BMV037 probe labeling at 1 to 10 uM incubated for 1 hr by SDS-PAGE analysis; settings: dose 1-10 µM; method in brief: as §4
T3 sequence (whole entry): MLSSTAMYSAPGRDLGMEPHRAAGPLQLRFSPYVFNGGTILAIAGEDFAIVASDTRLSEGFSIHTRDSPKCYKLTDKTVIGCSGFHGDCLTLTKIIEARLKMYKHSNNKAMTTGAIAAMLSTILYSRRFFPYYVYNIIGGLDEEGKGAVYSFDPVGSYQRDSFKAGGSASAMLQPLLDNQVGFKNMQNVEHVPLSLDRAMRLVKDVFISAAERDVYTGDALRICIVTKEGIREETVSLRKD

[15] = biological target: T4, Proteasome subunit beta type-9 (Homo sapiens) (UniProt P28065); assay: Inhibition of human 20S immunoproteasome beta 1 subunit assessed as inhibition of BMV037 probe labeling at 1 to 10 uM incubated for 1 hr by SDS-PAGE analysis; settings: dose 1-10 µM; method in brief: as §3
T4 sequence (whole entry): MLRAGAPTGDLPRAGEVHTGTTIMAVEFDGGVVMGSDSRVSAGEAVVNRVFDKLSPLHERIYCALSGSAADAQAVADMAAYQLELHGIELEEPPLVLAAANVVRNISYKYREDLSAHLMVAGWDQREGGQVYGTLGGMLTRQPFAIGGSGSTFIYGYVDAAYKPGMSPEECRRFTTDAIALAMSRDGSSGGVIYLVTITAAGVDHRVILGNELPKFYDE

Plasmodium falciparum [16] = assay: Inhibition of proteasome in Plasmodium falciparum trophozoite stage transfected with GFP-DD assessed as reduction in GFP-DD fusion protein degradation at 0.02 to 0.5 uM incubated for 3 hrs in absence of Shield-1 by Western blot analysis; settings: dose 0.02-0.5 µM
Method in brief: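 GFP-DD reporter parasites were held in Shield-1 for 24 h, washed out, then treated as trophozoites (5% hematocrit, 5% parasitemia) with compound for 3 h at 37°C. […] Representative of four independent experiments.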

Plasmodium falciparum [17] = assay: Antiplasmodial activity against sorbitol synchronized ring stage bortezomib-resistant Plasmodium falciparum 3D7 clone B2a assessed as reduction in parasitemia incubated for 72 hrs by Syto-61 staining dye based flow cytometry analysis; format: functional; settings: read-out: LD50 (the source's name); method in brief: as §1
Plasmodium falciparum [18] = assay: Antiplasmodial activity against sorbitol synchronized ring stage Plasmodium falciparum 3D7 assessed as reduction in parasitemia incubated for 72 hrs by Syto-61 staining dye based flow cytometry analysis; format: functional; settings: read-out: LD50 (the source's name); method in brief: as §1
[19] = biological target: T5, Proteasome subunit beta type-9 (Homo sapiens, UniProt P28065); assay: Inhibition of human 20S immunoproteasome beta 1 subunit caspase-like activity using fluorogenic peptide Ac-nLPnLD-AMC as substrate in presence of PA28alpha incubated for 1 to 2 hrs by fluorescence microplate reader assay
T5 sequence (P28065 whole entry): T4 sequence (whole entry)

[20] = system: Plasmodium falciparum 3D7; assay: Inhibition of 20S proteasome beta 5 subunit in bortezomib-resistant Plasmodium falciparum 3D7 assessed as inhibition of BMV037 probe labeling at 1 to 10 uM incubated for 1 hr by SDS-PAGE analysis; settings: dose 1-10 µM
[21] = Selectivity index, ratio of LD50 for cytotoxicity against human HepG2 cells to LD50 for antiplasmodial activity against Plasmodium falciparum 3D7 sorbitol-treated ring stage; format: toxicity, cell-based; settings: read-out: Selectivity Index
[22] = biological target: T6, Proteasome subunit beta type-10 (Homo sapiens, UniProt P40306); assay: Inhibition of human 20S immunoproteasome beta 2 subunit trypsin-like activity using fluorogenic peptide Ac-WLR-AMC as substrate in presence of PA28alpha incubated for 1 to 2 hrs by fluorescence microplate reader assay
T6 sequence (P40306 whole entry): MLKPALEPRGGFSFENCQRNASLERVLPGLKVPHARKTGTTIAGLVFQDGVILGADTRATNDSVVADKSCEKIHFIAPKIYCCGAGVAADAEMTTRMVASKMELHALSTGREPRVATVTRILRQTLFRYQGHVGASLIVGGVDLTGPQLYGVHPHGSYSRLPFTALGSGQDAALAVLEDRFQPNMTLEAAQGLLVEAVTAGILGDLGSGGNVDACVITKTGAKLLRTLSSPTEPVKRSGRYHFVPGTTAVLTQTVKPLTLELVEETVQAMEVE

[23] = biological target: T7, Proteasome subunit beta type-7 (Homo sapiens, UniProt Q99436); assay: Inhibition of human 20S constitutive proteasome beta 2 subunit trypsin-like activity using fluorogenic peptide Ac-WLR-AMC as substrate in presence of PA28alpha incubated for 1 to 2 hrs by fluorescence microplate reader assay
T7 sequence (Q99436 whole entry): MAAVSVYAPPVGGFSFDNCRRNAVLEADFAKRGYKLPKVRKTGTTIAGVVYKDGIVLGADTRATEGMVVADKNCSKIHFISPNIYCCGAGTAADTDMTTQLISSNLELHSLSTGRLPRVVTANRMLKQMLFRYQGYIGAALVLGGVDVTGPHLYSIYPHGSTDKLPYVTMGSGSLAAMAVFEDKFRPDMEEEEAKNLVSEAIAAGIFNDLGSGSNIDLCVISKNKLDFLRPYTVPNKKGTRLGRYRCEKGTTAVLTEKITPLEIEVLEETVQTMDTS

[24] = biological target: T8, Proteasome Macropain subunit MB1 (Homo sapiens, UniProt P28074); assay: Inhibition of human 20S constitutive proteasome beta 5 subunit chymotrypsin-like activity using fluorogenic peptide Ac-WLA-AMC as substrate in presence of PA28alpha incubated for 1 to 2 hrs by fluorescence microplate reader assay
T8 sequence (P28074 whole entry): T2 sequence (whole entry)

[25] = biological target: T9, Proteasome subunit beta type-6 (Homo sapiens, UniProt P28072); assay: Inhibition of human 20S constitutive proteasome beta 1 subunit caspase-like activity using fluorogenic peptide Ac-nLPnLD-AMC as substrate in presence of PA28alpha incubated for 1 to 2 hrs by fluorescence microplate reader assay
T9 sequence (P28072 whole entry): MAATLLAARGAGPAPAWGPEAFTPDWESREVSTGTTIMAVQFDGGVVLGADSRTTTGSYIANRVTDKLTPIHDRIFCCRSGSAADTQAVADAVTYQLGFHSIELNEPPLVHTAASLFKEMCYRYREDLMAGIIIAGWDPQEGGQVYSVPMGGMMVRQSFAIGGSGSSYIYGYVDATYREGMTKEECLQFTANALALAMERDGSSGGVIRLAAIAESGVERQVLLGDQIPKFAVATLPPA

[26] = biological target: T10, Proteasome subunit beta type-8 (Homo sapiens, UniProt P28062); assay: Inhibition of human 20S immunoproteasome beta 5 subunit chymotrypsin-like activity using fluorogenic peptide Ac-WLA-AMC as substrate in presence of PA28alpha incubated for 1 to 2 hrs by fluorescence microplate reader assay
T10 sequence (P28062 whole entry): T1 sequence (whole entry)

CC(C)C[C@H](NC(=O)[C@H](CCc1ccccc1)NC(=O)CN1CCOCC1)C(=O)N[C@@H](Cc1ccccc1)C(=O)N[C@@H](CC(C)C)C(=O)[C@@]1(C)CO1
inhibition (Plasmodium falciparum [1]): Active | inhibition (Plasmodium falciparum [2]): inactive | inhibition (Plasmodium falciparum [3]): Active

CC(C)C[C@H](NC(=O)[C@H](Cc1ccccc1)NC(=O)c1cnccn1)B(O)O [BORTEZOMIB]
LC50 (Plasmodium falciparum [4]): 1300 nM | IC50 [5]: 320 nM | inhibition [6]: Active | IC50 [7]: 1600 nM | LC50 (Plasmodium falciparum [8]): 120 nM | LC50 (Plasmodium falciparum [9]): 180 nM | IC50 [10]: 53 nM | inhibition [11]: Active | inhibition [12]: Active | inhibition [13]: Active | inhibition [14]: Active | inhibition [15]: Active | inhibition (Plasmodium falciparum [16]): Active | LC50 (Plasmodium falciparum [17]): 1100 nM | LC50 (Plasmodium falciparum [18]): 60 nM

CC(=O)N1CCC[C@H]1C(=O)N[C@@H](C)C(=O)N[C@@H](CC(C)C)B(O)O
IC50 [19]: 13 nM | inhibition [20]: inactive | IC50 [5]: 3000 nM | IC50 [7]: > 10000 nM | selectivity ratio [21]: 15 | LC50 (Plasmodium falciparum [8]): 1500 nM | LC50 (Plasmodium falciparum [9]): 1800 nM | IC50 [10]: 2900 nM | IC50 [22]: > 10000 nM | IC50 [23]: > 10000 nM | IC50 [24]: 97 nM | IC50 [25]: 320 nM | IC50 [26]: 63 nM | LC50 (Plasmodium falciparum [18]): 160 nM

— ChEMBL document CHEMBL4680111, “Target Validation and Identification of Novel Boronate Inhibitors of the Plasmodium falciparum Proteasome” (J Med Chem, 2018)
